The list is not random: actives were taken first. Their share in the collection is about 5.8%.
T cruzi growth-1 = T. cruzi proliferation inhibition | T. cruzi beta-gal in NIH3T3, GalScreen luminescence, 90 h | inhibition, % at 8.34 µM | 77,000 compounds, 5.9% hits;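 active = mean inhibition above about 93%, with at least 55% of replicates each passing it, limit read from the data, passing the limit was not always enough; inconclusive = only one of those two conditions holds; inactive = neither condition holds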
Pf Dd2 inh = P. falciparum Dd2 growth inhibition | AID 1159554 | activity change, % at 10 µM | SYBR Green, 72 h; active compounds read low | 94,000 compounds, 2.3% hits; in the data active = activity change below about -80%; inconclusive = no clear call, values can overlap the other calls
IDH1 R132H inh = blocks human IDH1 R132H reductase activity; AID 624101; 70,000 compounds, 0.18% hits; inhibition, % at 10 µM; diaphorase/resazurin fluorescence, 60 min; in the data active = inhibition above about 34%; inconclusive = no clear call, values can overlap the other calls; inactive = below about 11%;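 note: 0% = DMSO and 100% = no enzyme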
Target sequence (O75874 whole entry R132H): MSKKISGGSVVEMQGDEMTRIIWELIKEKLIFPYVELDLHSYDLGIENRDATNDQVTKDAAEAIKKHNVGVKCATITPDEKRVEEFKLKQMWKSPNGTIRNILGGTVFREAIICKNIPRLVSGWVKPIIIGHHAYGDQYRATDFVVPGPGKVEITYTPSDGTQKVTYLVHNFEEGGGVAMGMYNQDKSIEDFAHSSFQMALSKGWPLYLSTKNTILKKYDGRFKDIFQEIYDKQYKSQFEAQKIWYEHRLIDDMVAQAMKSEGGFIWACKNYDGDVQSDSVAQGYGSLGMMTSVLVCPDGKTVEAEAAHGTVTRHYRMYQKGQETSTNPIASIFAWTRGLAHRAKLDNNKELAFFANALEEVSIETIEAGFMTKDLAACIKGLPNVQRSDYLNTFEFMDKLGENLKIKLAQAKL
KDM4C inh = inhibitors of human demethylase GASC-1 KDM4C; Q9H3R0; GST-KDM4C 2-372, H3K9me3 peptide, LANCE TR-FRET; inhibition, % at 12.5 µM; 96,000 compounds, 0.15% hits; AID 720574;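 active = mean replicate inhibition above about 25%, with at least 55% of replicates also reaching it, limit read from the data, passing the limit was not always enough; inconclusive = only one of those two conditions met; inactive = neither condition met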
Target sequence (Q9H3R0 2-372 limits assumed): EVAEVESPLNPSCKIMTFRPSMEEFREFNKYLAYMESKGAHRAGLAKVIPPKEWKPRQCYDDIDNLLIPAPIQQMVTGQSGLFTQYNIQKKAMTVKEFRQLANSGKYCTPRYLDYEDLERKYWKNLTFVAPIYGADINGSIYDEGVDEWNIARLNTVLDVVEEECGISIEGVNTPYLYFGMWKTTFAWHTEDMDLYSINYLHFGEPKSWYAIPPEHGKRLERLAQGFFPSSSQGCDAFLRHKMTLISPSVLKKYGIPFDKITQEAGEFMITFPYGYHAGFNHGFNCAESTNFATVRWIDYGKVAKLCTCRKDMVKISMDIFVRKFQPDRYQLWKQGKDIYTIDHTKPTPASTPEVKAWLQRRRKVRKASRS
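System: N-terminal GST-fused human GASC-1 (KDM4C) fragment, residues 2-372 / Amount: 10 nM GST-KDM4C in enzyme reaction / Also added: H3K9me3 peptide with Fe(II)/2OG / Times: 30 min demethylation and 1 h detection at room temperature / Signal: LANCE TR-FRET / Read-out basis: Fall in 671/618 emission ratio as inhibition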
T cruzi growth-2 = blocks T. cruzi growth in NIH3T3 host cells; shares compounds with T cruzi growth-1; T. cruzi beta-gal in NIH3T3, GalScreen luminescence, 90 h; inhibition, % at 8.35 µM; 5,600 compounds, 72% hits;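 active = mean replicate inhibition above about 95% and at least 55% of replicates individually reaching it, limit read from the data; inconclusive = only one of the two criteria is met; inactive = neither criterion is met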
T cruzi growth-3 = blocks T. cruzi growth in NIH3T3 host cells. inhibition, % at 2.09 µM. shares compounds with T cruzi growth-1. 5,600 compounds, 21% hits. T. cruzi beta-gal in NIH3T3, GalScreen luminescence, 90 h;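 active = mean inhibition above about 95%, with at least 55% of replicates also reaching it, limit read from the data; inconclusive = meets just one of the two conditions; inactive = meets neither condition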;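 note: plate controls were neutral control median for no effect and positive control median for full effect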
NIH3T3 tox = NIH/3T3 (mouse) viability loss; shares compounds with T cruzi growth-1; NIH/3T3 viability, CellTiter-Glo ATP luminescence, 90 h; cytotoxicity (signal decrease), % at 8.35 µM; 5,600 compounds, 14% hits; AID 651742;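 active = mean signal decrease across replicates above about 35% based on untreated-well scatter, with enough replicates individually passing, limit read from the data; inconclusive = no rule stated though some were filed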;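 note: 0% = median of neutral control wells and 100% = median of positive control wells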
3T3 cytotox 2 = kills mouse NIH/3T3 fibroblasts; inhibition, % at 24.9 µM; 5,600 compounds, 56% hits; shares compounds with T cruzi growth-1; NIH/3T3 viability, CellTiter-Glo ATP luminescence, 90 h;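 active = mean loss of cell viability signal at or above a set limit, and enough replicates individually reaching it; inconclusive = meets only the mean limit or only the replicate share; inactive = meets neither condition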;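 note: 0% = median of neutral control wells and 100% = median of positive control wells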
An asterisk follows results filed as active; ? = inconclusive; · = not tested or not shown.

SMILES | T cruzi growth-1 | Pf Dd2 inh | IDH1 R132H inh | KDM4C inh | T cruzi growth-2 | T cruzi growth-3 | NIH3T3 tox | 3T3 cytotox 2
COc1ccc([N+](=O)[O-])cc1NC(=O)CN(c1ccccc1Cl)S(C)(=O)=O | · | · | 0.2 | · | · | · | · | ·
Cc1nnc(SCC(=O)Nc2ccc([N+](=O)[O-])cc2O)s1 | · | · | 0.1 | · | · | · | · | ·
C/C=C/c1ccc2c(c1)O[C@H](CN(C)C(=O)Nc1ccc(F)cc1)[C@H](C)CN([C@H](C)CO)S2(=O)=O | 65.0 | -12.1 | 0.2 | -2.0 | · | · | · | ·
CCC(=O)N1C[C@@H]2[C@H](c3ccccc31)[C@@H](CO)N2C(=O)CC | 102.0* | -75.7 | · | -4.1 | 6.5 | 3.4 | -11.3 | -12.5
COc1ccccc1NC(=O)Cn1cnc2scc(-c3cccc([N+](=O)[O-])c3)c2c1=O | · | · | 0.4 | · | · | · | · | ·
N#Cc1cccc(-c2ccc([C@H]3[C@@H](CO)N4CCCCN(C(=O)Nc5ccc(F)cc5)C[C@@H]34)cc2)c1 | 122.8* | 2.9 | · | -0.1 | 109.4* | 78.6 | 2.5 | 8.4
COc1cccc(CN2CCCCN3[C@H](CO)[C@@H](c4ccc(C#Cc5cccnc5)cc4)[C@H]3C2)c1 | 93.9 | -86.2* | · | 0.6 | · | · | · | ·
CC(C)(C)[S@@](=O)N1Cc2cc(C(=O)NC3CCC3)nc(-c3cccc(Br)c3)c2[C@H]1CCO | · | -76.8 | · | -2.8 | · | · | · | ·
O=C(C[C@H]1C[C@H]2c3cc(NS(=O)(=O)c4ccc(F)cc4)ccc3O[C@H]2[C@@H](CO)O1)NCc1ccc(Oc2ccccc2)cc1 | 119.5* | -52.3 | 1.3 | -2.6 | 101.1* | 77.3 | 19.7 | 20.5
COc1ccc(CN2C[C@@H](C)[C@@H](OC)CN(C)C(=O)c3cc(NC(=O)c4nc5ccccc5s4)ccc3OC[C@@H]2C)cc1 | · | -60.5 | -0.2 | 2.1 | · | · | · | ·
C[C@H](CO)N1C[C@H](C)[C@@H](CN(C)Cc2ccc(-c3ccccc3)cc2)Oc2ccc(NC(=O)Nc3ccc(F)cc3)cc2C1=O | 11.0 | 18.1 | 0.4 | 1.0 | · | · | · | ·
C[C@@H]1CN([C@@H](C)CO)S(=O)(=O)c2ccc(-c3ccncc3)cc2O[C@@H]1CN(C)C(=O)CC1CC1 | 84.6 | 3.0 | 7.1 | 2.1 | · | · | · | ·
Cn1cnc(S(=O)(=O)N2CCCCN3[C@H](CO)[C@@H](c4ccc(-c5ccccc5)cc4)[C@H]3C2)c1 | 98.3* | 14.3 | · | -1.1 | 40.0 | -32.7 | -7.3 | -5.0
Cc1ccc(CN2C(=O)C(O)(CC(=O)c3c(C)coc3C)c3cc(Cl)ccc32)cc1 (stereo not given) | · | · | 0.3 | · | · | · | · | ·
C[C@H]1CN([C@@H](C)CO)C(=O)c2cc(C#Cc3ccccn3)cnc2O[C@@H]1CN(C)Cc1cncnc1 | 111.0* | 21.6 | 0.1 | 1.5 | 108.3* | 22.7 | -12.3 | 5.2
C[C@H](CO)N1C[C@H](C)[C@H](CN(C)S(=O)(=O)c2ccc(F)cc2)Oc2cc(C#Cc3ccc(F)cc3)ccc2S1(=O)=O | 110.9* | -72.1 | · | -0.9 | 99.7* | 106.5* | 4.9 | 16.6
C[C@@H]1CCCCO[C@H](CN(C)C(=O)C2CCCCC2)[C@H](C)CN([C@@H](C)CO)C(=O)c2cc(NS(=O)(=O)c3ccc(Cl)cc3)ccc2O1 | ? | -40.6 | · | -0.5 | ? | 85.8 | 17.0 | 95.4*
CS(=O)(=O)N(CC(=O)Nc1ccc(Br)cc1F)c1ccccc1Cl | · | · | 1.0 | · | · | · | · | ·
Cc1ccc(-n2c(SCC(=O)Nc3ccc(F)c(Cl)c3)nnc2-c2ccco2)cc1 | · | · | 0.3 | · | · | · | · | ·
C[C@@H]1CCCCO[C@H](CN(C)S(=O)(=O)c2cccs2)[C@H](C)CN([C@H](C)CO)C(=O)c2cc(NC(=O)Nc3ccccc3)ccc2O1 | 108.1* | · | 1.3 | 0.7 | 107.0* | 26.3 | 12.0 | 4.9
Cc1cccc(-c2ccc([C@H]3[C@H](CO)N4CCCCN(C(=O)c5cccnc5)C[C@@H]34)cc2)c1 | 115.7* | 27.3 | · | -1.0 | 102.0* | 41.8 | 38.8* | 32.0*
O=C(C[C@H]1CC[C@H]2[C@@H](COC[C@@H](O)CN2S(=O)(=O)c2cccc(Cl)c2)O1)Nc1ccccc1 | 15.1 | 6.5 | · | 0.1 | · | · | · | ·
Cc1c(Cl)cccc1NC(=O)CNC(=O)c1ccc([N+](=O)[O-])cc1 | · | · | -0.1 | · | · | · | · | ·
CC(C)CC#Cc1ccc2c(c1)O[C@@H](CN(C)C(=O)c1ccncc1)[C@@H](C)CN([C@H](C)CO)S2(=O)=O | 103.8* | -11.8 | 1.6 | 10.3 | 106.6* | 72.8 | 32.3 | 71.0*
CC(C)CC#Cc1ccc2c(c1)O[C@@H](CN(C)C(=O)NC1CCCC1)[C@H](C)CN([C@H](C)CO)S2(=O)=O | 122.9* | -33.5 | -0.2 | 6.8 | 109.0* | 73.4 | 6.9 | 94.3*
SMILES | T cruzi growth-1 | Pf Dd2 inh | IDH1 R132H inh | KDM4C inh | T cruzi growth-2 | T cruzi growth-3 | NIH3T3 tox | 3T3 cytotox 2
O=C(COc1ccc(Cl)cc1Cl)Nc1ccc(Br)cc1C(=O)O | · | · | -0.3 | · | · | · | · | ·
C[C@H]1CCCCO[C@H](CN(C)S(=O)(=O)c2cccs2)[C@@H](C)CN([C@@H](C)CO)C(=O)c2cc(NC(=O)Nc3ccccc3)ccc2O1 | 107.1* | · | -6.2 | -1.2 | 105.6* | 36.4 | 3.4 | 27.4*
Cc1ccccc1OCCn1c(C(C)O)nc2ccccc21 (stereo not given) | · | · | 0.2 | · | · | · | · | ·
CN1[C@@H]2c3ccc(-c4ccncc4)c(=O)n3C[C@@H]2[C@@H](CO)[C@@H]1C(=O)NC1Cc2ccccc2C1 | 16.0 | -3.7 | · | 2.5 | · | · | · | ·
COCCN(C[C@@H]1[C@@H](c2ccccc2)[C@H](CO)N1C(C)=O)C(=O)c1ccccc1 | 10.8 | 8.4 | · | -4.2 | · | · | · | ·
C[C@H]1CN([C@@H](C)CO)C(=O)c2cccc(NC(=O)Nc3ccccc3)c2O[C@@H]1CN(C)Cc1ccc(C(=O)Nc2ccccc2N)cc1 | 99.7* | -87.7* | · | -0.7 | 101.4* | 98.5* | ? | 79.9*
O=C(CSC1CC(=O)N(c2ccccc2)C1=O)Nc1ccccc1F (stereo not given) | · | · | 0.1 | · | · | · | · | ·
O=C(CC1(O)C(=O)N(Cc2ccccc2)c2ccc(Br)cc21)c1ccco1 (stereo not given) | · | · | -0.3 | · | · | · | · | ·
O=C(NCCN1CCCC1)[C@H]1[C@H](CO)[C@H]2Cn3c(cccc3=O)[C@@H]1N2C(=O)c1ccccc1 | 95.9* | · | · | 0.5 | -7.0 | -24.9 | -8.8 | -20.5
COC(=O)c1cc(OC)c(OC)cc1NC(=O)COc1ccc(Cl)cc1Br | · | · | 0.0 | · | · | · | · | ·
Cc1ccccc1-c1ccc([C@@H]2[C@@H](CO)N3CCCCN(S(=O)(=O)c4ccc(F)cc4)C[C@@H]23)cc1 | 108.1* | 7.4 | · | -1.2 | 109.5* | 82.4 | 30.0 | 81.3*
Cc1cc2ccccc2n2c(SCC(=O)NCc3ccco3)nnc12 | · | · | -0.5 | · | · | · | · | ·
O=C(CSc1nc(-c2ccccc2)cc(C(F)(F)F)n1)N1CCCc2ccccc21 | · | · | -0.6 | · | · | · | · | ·
